Test results published in ChEMBL document CHEMBL1127543, “Dual angiotensin converting enzyme/thromboxane synthase inhibitors” (J Med Chem, 1994).
One block for each compound: values may come before it. Activity calls are given as the source filed them. The calls are words filed in the database; no cut-off is given here.

Tests used:
[1] = molecular target: T1, Angiotensin-converting enzyme (Oryctolagus cuniculus, UniProt P12822); assay: Tested for 50% inhibition of Angiotensin converting enzyme(ACE) obtained from rabbit lung (in vitro)
T1 sequence (P12822 whole entry): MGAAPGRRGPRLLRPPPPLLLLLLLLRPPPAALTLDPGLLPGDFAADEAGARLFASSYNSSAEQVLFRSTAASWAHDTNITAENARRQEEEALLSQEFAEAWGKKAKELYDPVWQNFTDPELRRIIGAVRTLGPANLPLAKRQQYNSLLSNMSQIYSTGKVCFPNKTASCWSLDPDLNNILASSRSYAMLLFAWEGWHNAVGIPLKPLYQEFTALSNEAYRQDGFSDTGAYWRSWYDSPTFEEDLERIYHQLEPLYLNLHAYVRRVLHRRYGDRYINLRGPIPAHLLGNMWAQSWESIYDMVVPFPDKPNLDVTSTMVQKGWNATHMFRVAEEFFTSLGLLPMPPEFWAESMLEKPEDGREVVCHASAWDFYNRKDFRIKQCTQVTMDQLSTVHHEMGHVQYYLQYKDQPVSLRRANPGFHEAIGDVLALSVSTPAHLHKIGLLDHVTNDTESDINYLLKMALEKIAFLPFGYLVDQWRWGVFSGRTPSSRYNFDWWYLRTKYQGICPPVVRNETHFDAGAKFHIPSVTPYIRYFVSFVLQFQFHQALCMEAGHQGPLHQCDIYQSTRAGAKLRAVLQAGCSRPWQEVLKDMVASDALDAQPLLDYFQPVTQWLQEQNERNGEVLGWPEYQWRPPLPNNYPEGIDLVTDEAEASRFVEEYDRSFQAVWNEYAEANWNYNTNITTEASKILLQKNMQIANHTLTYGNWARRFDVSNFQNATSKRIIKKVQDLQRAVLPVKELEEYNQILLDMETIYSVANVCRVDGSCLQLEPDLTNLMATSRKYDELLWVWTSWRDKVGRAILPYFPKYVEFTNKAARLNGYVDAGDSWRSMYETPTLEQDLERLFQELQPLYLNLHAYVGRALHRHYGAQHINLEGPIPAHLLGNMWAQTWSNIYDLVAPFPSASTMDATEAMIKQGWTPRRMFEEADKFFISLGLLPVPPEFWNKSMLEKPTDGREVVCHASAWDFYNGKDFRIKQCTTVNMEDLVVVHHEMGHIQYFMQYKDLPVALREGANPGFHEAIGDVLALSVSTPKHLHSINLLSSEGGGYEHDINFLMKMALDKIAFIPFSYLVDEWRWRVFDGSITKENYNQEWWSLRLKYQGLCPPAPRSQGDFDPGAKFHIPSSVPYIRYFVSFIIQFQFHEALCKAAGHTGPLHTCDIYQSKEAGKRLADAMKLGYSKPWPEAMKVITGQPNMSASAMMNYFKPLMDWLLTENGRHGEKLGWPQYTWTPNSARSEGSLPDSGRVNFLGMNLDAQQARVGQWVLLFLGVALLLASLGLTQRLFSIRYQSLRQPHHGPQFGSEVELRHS
Method in brief: (§1)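 ACE was partially purified from rabbit lung and incubated with the synthetic substrate Hip-His-Leu. The hippuric acid product was measured spectrophotometrically. IC50 was read graphically from a range of inhibitor concentrations within the assay's linear range. Each determination was done in duplicate and repeated once.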

[2] = tested on: Rattus norvegicus; assay: Tested for percent inhibition of maximum angiotensin I (AI) pressor response in rats on oral administration of 300 mg/kg after 2 hr; format: functional
Method in brief: (§2)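 Conscious catheterized SHR were prepared as for blood pressure recording. At set times after dosing, angiotensin I was injected intraarterially in 0.5 mL. The rise in arterial pressure was recorded and expressed as percent inhibition of the angiotensin I pressor response.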

[3] = tested on: Rattus norvegicus; assay: Antihypertensive activity was measured in spontaneously hypertensive rat (SHR) by measuring the maximum blood pressure when administered orally at dose of 10 mg/kg after 4 hr; format: functional; details: route oral
Method in brief: (§3)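 Conscious, fully ambulatory SHR (250–280 g) were fitted with an arterial catheter led through an infusion swivel inside a protective spring. After 24 h recovery from surgery, rats were housed singly. Mean arterial pressure was recorded continuously after dosing over a 6-h period, with later readings up to 24 h. Rats had chow and tap water freely under a 12-h light cycle.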

[4] = tested on: Rattus norvegicus; assay: Antihypertensive activity was measured in spontaneously hypertensive rat (SHR) by measuring the blood pressure after 24 hours when administered orally at dose of 10 mg/kg; format: functional; details: route oral; method in brief: as §3
[5] = tested on: Rattus norvegicus; assay: Tested for percent inhibition of maximum angiotensin I (AI) pressor response in rats on oral administration of 300 mg/kg after 5 hr; format: functional; method in brief: as §2
[6] = tested on: Rattus norvegicus; assay: Antihypertensive activity was measured in spontaneously hypertensive rat (SHR) by measuring the maximum blood pressure when administered orally at dose of 10 mg/kg after 6 h; format: functional; details: route oral; method in brief: as §3
[7] = molecular target: T2, Thromboxane-A synthase (Homo sapiens, UniProt P24557); assay: Tested for 50% inhibition of thromboxane synthase (TxS) in human platelets (in vitro)
T2 sequence (P24557 whole entry): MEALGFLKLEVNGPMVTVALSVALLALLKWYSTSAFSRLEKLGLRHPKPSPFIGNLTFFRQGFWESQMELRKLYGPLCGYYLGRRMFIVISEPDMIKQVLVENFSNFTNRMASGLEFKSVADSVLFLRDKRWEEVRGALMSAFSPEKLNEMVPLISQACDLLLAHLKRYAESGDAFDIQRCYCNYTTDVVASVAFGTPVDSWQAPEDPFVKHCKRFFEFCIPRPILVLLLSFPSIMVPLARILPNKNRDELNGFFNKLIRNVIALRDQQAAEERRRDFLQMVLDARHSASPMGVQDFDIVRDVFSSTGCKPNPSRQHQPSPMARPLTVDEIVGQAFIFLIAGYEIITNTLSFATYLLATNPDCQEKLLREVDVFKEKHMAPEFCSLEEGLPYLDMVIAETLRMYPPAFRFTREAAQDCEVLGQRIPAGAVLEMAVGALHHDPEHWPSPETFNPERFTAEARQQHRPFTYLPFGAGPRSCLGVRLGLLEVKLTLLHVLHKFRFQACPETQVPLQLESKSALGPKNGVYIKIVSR
Method in brief: (§4)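 IC50 was obtained graphically from a range of compound concentrations within the linear range of the assay. Determinations were made in duplicate and repeated once.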

[8] = tested on: Rattus norvegicus; assay: Tested for percent inhibition of maximum angiotensin I (AI) pressor response in rats on oral administration of 300 mg/kg after 0.5 hr; format: functional; method in brief: as §2
[9] = tested on: Rattus norvegicus; assay: Antihypertensive activity was measured in spontaneously hypertensive rat (SHR) by measuring the blood pressure on interarterial administration at dose of 1 mg/kg; Not significant; format: functional, organism-based; parameters: dose 1 mg/kg; details: Artery; method in brief: as §3
[10] = tested on: Rattus norvegicus; assay: Antihypertensive activity was measured in spontaneously hypertensive rat (SHR) by measuring the blood pressure after 24 hours on interarterial administration at dose of 1 mg/kg; Not significant; format: functional, organism-based; parameters: dose 1 mg/kg; details: Artery; method in brief: as §3
[11] = molecular target: T2, Thromboxane-A synthase; assay: Tested for 50% inhibition of thromboxane synthase (TxS) in human platelets (in vitro); Not active; method in brief: as §4
[12] = molecular target: T1, Angiotensin-converting enzyme; assay: Tested for 50% inhibition of Angiotensin converting enzyme(ACE) obtained from rabbit lung (in vitro); Not active; method in brief: as §1
[13] = tested on: Rattus norvegicus; assay: Tested for percent inhibition of maximum angiotensin I (AI) pressor response in rats on oral administration of 300 mg/kg after 4 hr; format: functional; method in brief: as §2
[14] = tested on: Rattus norvegicus; assay: Antihypertensive activity was measured in spontaneously hypertensive rat (SHR) by measuring the maximum blood pressure when administered orally at dose of 30 mg/kg after 4 h; format: functional; details: route oral; method in brief: as §3
[15] = species: Rattus norvegicus; details: 30 mg/kg
[16] = tested on: Rattus norvegicus; assay: Antihypertensive activity was measured in spontaneously hypertensive rat (SHR) by measuring the blood pressure on interarterial administration at dose of 1 mg/kg after 5 h; format: functional, Artery; method in brief: as §3
[17] = tested on: Rattus norvegicus; assay: Antihypertensive activity was measured in spontaneously hypertensive rat (SHR) by measuring the maximum blood pressure when administered orally at dose of 10 mg/kg after 5 h; format: functional; details: route oral; method in brief: as §3

Structure (SMILES): Cn1c(-c2cccnc2)c(CCCCCC(=O)NCCNCCCC[C@H](N[C@H]2CCc3ccccc3N(CC(=O)[O-])C2=O)C(=O)[O-])c2cc(Cl)ccc21.[K+].[K+]
IC50 [1]: 4 nM | inhibition in vivo at 300 mg/kg [5]: 39% | Max delta BP [6]: -38 mmHg | Delta blood pressure [4]: -23 mmHg | IC50 [7]: 10 nM

Structure (SMILES): O=C([O-])CN1C(=O)C(OP(=O)([O-])CCCCc2ccccc2)CCc2ccccc21.[Na+].[Na+] (centres undefined)
IC50 [1]: 20 nM | IC50 [11]: Not Active

Structure (SMILES): CCOP(=O)(O)CCCCn1c(-c2cccnc2)c(C)c2ccccc21.Cl
IC50 [12]: Not Active | IC50 [7]: 9 nM

Structure (SMILES): Cc1c(-c2cccnc2)n(CCCCCCCC(=O)O[C@@H]2C[C@H](N[C@@H](CCc3ccccc3)C(=O)O)C(=O)N(CC(=O)O)c3ccccc32)c2ccccc12
IC50 [1]: 90 nM | IC50 [7]: 20 nM

Structure (SMILES): Cc1c(-c2cccnc2)n(CCCCC(=O)O)c2ccccc12
IC50 [12]: Not Active

Structure (SMILES): Cn1c(-c2cccnc2)c(CCCCCC(=O)N(CCO)CCCC[C@H](N[C@H]2CCc3ccccc3N(CC(=O)O)C2=O)C(=O)O)c2cc(Cl)ccc21
IC50 [1]: 10 nM | inhibition in vivo at 300 mg/kg [8]: 76% | inhibition in vivo at 300 mg/kg [5]: 30% | Max delta BP [16]: -23 mmHg | Max delta BP [17]: -42 mmHg | Delta blood pressure [10]: inactive | Delta blood pressure [4]: -30 mmHg

Continued, in another order:

IC50 [1]: 7 nM
Structure (SMILES): NCCCC[C@H](N[C@@H]1CCc2ccccc2N(CC(=O)O)C1=O)C(=O)O
inhibition in vivo at 300 mg/kg [2]: 70% | Max delta BP [3]: -30 mmHg | Delta blood pressure [4]: -18 mmHg

IC50 [1]: 6 nM | IC50 [7]: 4 nM
Structure (SMILES): Cn1c(-c2cccnc2)c(CCCCCC(=O)NCCCC[C@H](N[C@@H]2CCc3ccccc3N(CC(=O)O)C2=O)C(=O)O)c2cc(Cl)ccc21
inhibition in vivo at 300 mg/kg [8]: 81% | Max delta BP [9]: inactive | Delta blood pressure [10]: inactive

IC50 [1]: 7 nM | IC50 [11]: Not Active
Structure (SMILES): O=C(O)CN1C(=O)[C@@H](N[C@@H](CCCCNCCO)C(=O)O)CCc2ccccc21
inhibition in vivo at 300 mg/kg [13]: 84% | Max delta BP [14]: -28 mmHg | Delta blood pressure [15]: inactive

IC50 [1]: 20 nM
Structure (SMILES): O=C(O)C(CCCCc1cccc2cncn12)CCC(=O)N1c2ccccc2C[C@H]1C(=O)O (some centres undefined)
